Reference: ChEMBL document CHEMBL2380300, “Identification of new peptide amides as selective cathepsin L inhibitors: the first step towards selective irreversible inhibitors?” (Bioorg Med Chem Lett, 2013)
Square brackets hold non-standard residues; d marks the D form. Peptide text beside a SMILES is read from it. * marks the point of attachment. ξ: configuration not given here. Bip = N[C@@H](Cc1ccc(-c2ccccc2)cc1)C(=O)O; Phe(4-NH2) = Nc1ccc(C[C@H](N)C(=O)O)cc1; Cbz = O=C(OCc1ccccc1)*; ξPip = O=C(O)C1CCCCN1

Species: Homo sapiens
Test: Selectivity ratio of Ki for recombinant cathepsin-K (unknown origin) to Ki for recombinant cathepsin-L (unknown origin)
In short: (§1)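 FK = Ki(CatK)/Ki(CatL) and FS = Ki(CatS)/Ki(CatL). Each Ki comes from recombinant enzyme kinetics over a minimum of four inhibitor concentrations, each measured in duplicate.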

| Compound | Ratio Ki |
| --- | --- |
| NCCCC[C@H](NC(=O)[C@H](Cc1ccccc1)NC(=O)[C@H](Cc1c[nH]c2ccccc12)NC(=O)OCc1ccccc1)C(N)=O (Cbz-Trp-Phe-Lys-NH2) | 1640 |

Species: Homo sapiens
Test: Selectivity ratio of Ki for recombinant cathepsin-S (unknown origin) to Ki for recombinant cathepsin-L (unknown origin)
In short: as §1

| Compound | Ratio Ki |
| --- | --- |
| NCCCC[C@H](NC(=O)[C@H](Cc1ccccc1)NC(=O)[C@H](Cc1c[nH]c2ccccc12)NC(=O)OCc1ccccc1)C(N)=O (Cbz-Trp-Phe-Lys-NH2) | 51 |

Target: T1, Cathepsin K (Homo sapiens, UniProt P43235)
T1 sequence (P43235 whole entry): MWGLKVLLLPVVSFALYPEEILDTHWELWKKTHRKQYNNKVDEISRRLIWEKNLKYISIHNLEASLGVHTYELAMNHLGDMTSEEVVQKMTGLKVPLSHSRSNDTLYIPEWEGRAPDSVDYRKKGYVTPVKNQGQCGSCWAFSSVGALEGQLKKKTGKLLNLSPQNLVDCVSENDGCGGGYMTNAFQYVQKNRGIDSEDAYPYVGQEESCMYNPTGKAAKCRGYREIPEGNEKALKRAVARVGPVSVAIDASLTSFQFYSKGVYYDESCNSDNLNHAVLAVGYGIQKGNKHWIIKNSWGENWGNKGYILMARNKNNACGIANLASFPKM
Test: Inhibition of recombinant cathepsin-K (unknown origin) using Z-Phe-Arg-AMC as substrate by fluorescence assay
In short: (§2)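 Recombinant enzyme kinetics. Inhibitor stocks were quantified by amino-acid analysis. Ki was obtained from a minimum of four inhibitor concentrations, each run in duplicate.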

| Compound | Ki [µM] |
| --- | --- |
| NCCCC[C@H](NC(=O)[C@H](Cc1ccccc1)NC(=O)[C@H](Cc1c[nH]c2ccccc12)NC(=O)OCc1ccccc1)C(N)=O (Cbz-Trp-Phe-Lys-NH2) | 639 |

Target: Cathepsin S (Homo sapiens, UniProt P25774)
Sequence (P25774 whole entry): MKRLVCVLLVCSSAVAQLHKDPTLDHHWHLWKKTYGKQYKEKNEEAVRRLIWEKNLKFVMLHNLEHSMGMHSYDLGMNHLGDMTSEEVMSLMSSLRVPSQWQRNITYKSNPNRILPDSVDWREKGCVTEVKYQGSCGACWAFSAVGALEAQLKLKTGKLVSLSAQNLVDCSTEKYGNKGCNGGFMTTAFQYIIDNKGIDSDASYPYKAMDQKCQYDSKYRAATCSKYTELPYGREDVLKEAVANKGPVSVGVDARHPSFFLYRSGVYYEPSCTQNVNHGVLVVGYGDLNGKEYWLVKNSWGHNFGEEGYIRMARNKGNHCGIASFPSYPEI
Test: Inhibition of recombinant cathepsin-S (unknown origin) using Z-Val-Arg-AMC as substrate by fluorescence assay
In short: as §2

| Compound | Ki [µM] |
| --- | --- |
| NCCCC[C@H](NC(=O)[C@H](Cc1ccccc1)NC(=O)[C@H](Cc1c[nH]c2ccccc12)NC(=O)OCc1ccccc1)C(N)=O (Cbz-Trp-Phe-Lys-NH2) | 20 |

Species: Homo sapiens
Test: Selectivity ratio of Ki for recombinant cathepsin-B (unknown origin) to Ki for recombinant cathepsin-L (unknown origin)
In short: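 Selectivity factor FB = Ki(CatB)/Ki(CatL). Both Ki values come from kinetic runs with the recombinant enzymes, each using at least three inhibitor concentrations in duplicate.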

| Compound | Ratio Ki |
| --- | --- |
| NCCCC[C@H](NC(=O)[C@H](Cc1ccccc1)NC(=O)C1=CCCC1)C(N)=O | 80 |
| NCCCC[C@H](NC(=O)[C@H](Cc1ccc(-c2cccc(N)c2)cc1)NC(=O)OCc1ccccc1)C(N)=O | 21 |
| CC(=O)Oc1ccc(C(=O)N[C@@H](Cc2ccccc2)C(=O)N[C@@H](CCCCN)C(N)=O)cc1 | 272 |
| NCCCC[C@H](NC(=O)[C@H](Cc1ccccc1)NC(=O)c1ccc(-c2ccccc2)cc1)C(N)=O | 9 |
| NC(=O)[C@H](Cc1ccc(N)cc1)NC(=O)[C@H](Cc1ccccc1)NC(=O)OCc1ccccc1 (Cbz-Phe-[Phe(4-NH2)]-NH2) | 107 |
| NCCCC[C@H](NC(=O)[C@H](Cc1ccccc1)NC(=O)[C@H](Cc1c[nH]c2ccccc12)NC(=O)OCc1ccccc1)C(N)=O (Cbz-Trp-Phe-Lys-NH2) | 2140 |
| Cc1cccc(C)c1C(=O)N[C@@H](Cc1ccccc1)C(=O)N[C@@H](CCCCN)C(N)=O | 169 |
| Cc1ccc(-c2ccc(C[C@H](NC(=O)OCc3ccccc3)C(=O)N[C@@H](CCCCN)C(N)=O)cc2)cc1 | 66 |
| Cc1ccccc1-c1ccc(C[C@H](NC(=O)OCc2ccccc2)C(=O)N[C@@H](CCCCN)C(N)=O)cc1 | 11 |
| N=C(N)NCCC[C@H](NC(=O)[C@H](Cc1ccccc1)NC(=O)OCc1ccccc1)C(N)=O (Cbz-Phe-Arg-NH2) | 12 |
| NCCCC[C@H](NC(=O)[C@H](Cc1ccccc1)NC(=O)c1cc([N+](=O)[O-])ccc1Cl)C(N)=O | 651 |
| NCCCC[C@H](NC(=O)[C@H](Cc1ccccc1)NC(=O)CCc1ccc(O)cc1)C(N)=O | 54 |
| NCCCC[C@H](NC(=O)[C@H](Cc1c[nH]cn1)NC(=O)OCc1ccccc1)C(N)=O (Cbz-His-Lys-NH2) | 18 |
| NCCC[C@H](NC(=O)[C@H](Cc1ccccc1)NC(=O)OCc1ccccc1)C(N)=O | 703 |
| NCCCC[C@H](NC(=O)[C@H](Cc1ccccc1)NC(=O)C1CCCCN1)C(N)=O (stereo partly drawn) (H-[ξPip]-Phe-Lys-NH2) | 8.4 |
| CC(C)C[C@H](NC(=O)[C@H](Cc1ccccc1)NC(=O)OCc1ccccc1)C(N)=O (Cbz-Phe-Leu-NH2) | 310 |
| NCCCC[C@H](NC(=O)[C@H](Cc1ccccc1)NC(=O)CCc1ccccc1)C(N)=O | 636 |
| NCCCC[C@H](NC(=O)[C@H](Cc1ccc(-c2ccccc2)cc1)NC(=O)OCc1ccccc1)C(N)=O (Cbz-[Bip]-Lys-NH2) | 32 |
| NCCCC[C@H](NC(=O)[C@H](Cc1ccccc1)NC(=O)c1ccccn1)C(N)=O | 15 |
| CNCCCC[C@H](NC(=O)[C@H](Cc1ccccc1)NC(=O)OCc1ccccc1)C(N)=O | 595 |

Target: Cathepsin B (Homo sapiens, UniProt P07858)
Test: Inhibition of recombinant cathepsin-B (unknown origin) using Z-Arg-Arg-AMC as substrate by fluorescence assay
In short: (§3)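 Kinetic assay with recombinant enzyme. Peptide amide stock concentrations were set by amino-acid analysis. Ki was derived from at least three inhibitor concentrations, each measured in duplicate.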

| Compound | Ki [µM] |
| --- | --- |
| NCCCC[C@H](NC(=O)[C@H](Cc1ccccc1)NC(=O)C1=CCCC1)C(N)=O | 623 |
| NCCCC[C@H](NC(=O)[C@H](Cc1ccc(-c2cccc(N)c2)cc1)NC(=O)OCc1ccccc1)C(N)=O | 38 |
| CC(=O)Oc1ccc(C(=O)N[C@@H](Cc2ccccc2)C(=O)N[C@@H](CCCCN)C(N)=O)cc1 | 706 |
| NCCCC[C@H](NC(=O)[C@H](Cc1ccccc1)NC(=O)c1ccc(-c2ccccc2)cc1)C(N)=O | 84 |
| NC(=O)[C@H](Cc1ccc(N)cc1)NC(=O)[C@H](Cc1ccccc1)NC(=O)OCc1ccccc1 (Cbz-Phe-[Phe(4-NH2)]-NH2) | 2790 |
| NCCCC[C@H](NC(=O)[C@H](Cc1ccccc1)NC(=O)[C@H](Cc1c[nH]c2ccccc12)NC(=O)OCc1ccccc1)C(N)=O (Cbz-Trp-Phe-Lys-NH2) | 835 |
| Cc1cccc(C)c1C(=O)N[C@@H](Cc1ccccc1)C(=O)N[C@@H](CCCCN)C(N)=O | 3390 |
| Cc1ccc(-c2ccc(C[C@H](NC(=O)OCc3ccccc3)C(=O)N[C@@H](CCCCN)C(N)=O)cc2)cc1 | 113 |
| Cc1ccccc1-c1ccc(C[C@H](NC(=O)OCc2ccccc2)C(=O)N[C@@H](CCCCN)C(N)=O)cc1 | 245 |
| N=C(N)NCCC[C@H](NC(=O)[C@H](Cc1ccccc1)NC(=O)OCc1ccccc1)C(N)=O (Cbz-Phe-Arg-NH2) | 349 |
| NCCCC[C@H](NC(=O)[C@H](Cc1ccccc1)NC(=O)c1cc([N+](=O)[O-])ccc1Cl)C(N)=O | 1760 |
| NCCCC[C@H](NC(=O)[C@H](Cc1ccccc1)NC(=O)CCc1ccc(O)cc1)C(N)=O | 135 |
| NCCCC[C@H](NC(=O)[C@H](Cc1c[nH]cn1)NC(=O)OCc1ccccc1)C(N)=O (Cbz-His-Lys-NH2) | 56 |
| NCCC[C@H](NC(=O)[C@H](Cc1ccccc1)NC(=O)OCc1ccccc1)C(N)=O | 2460 |
| NCCCC[C@H](NC(=O)[C@H](Cc1ccccc1)NC(=O)C1CCCCN1)C(N)=O (stereo partly drawn) (H-[ξPip]-Phe-Lys-NH2) | 51 |
| CC(C)C[C@H](NC(=O)[C@H](Cc1ccccc1)NC(=O)OCc1ccccc1)C(N)=O (Cbz-Phe-Leu-NH2) | 4340 |
| NCCCC[C@H](NC(=O)[C@H](Cc1ccccc1)NC(=O)CCc1ccccc1)C(N)=O | 2040 |
| NCCCC[C@H](NC(=O)[C@H](Cc1ccc(-c2ccccc2)cc1)NC(=O)OCc1ccccc1)C(N)=O (Cbz-[Bip]-Lys-NH2) | 77 |
| NCCCC[C@H](NC(=O)[C@H](Cc1ccccc1)NC(=O)c1ccccn1)C(N)=O | 80 |
| CNCCCC[C@H](NC(=O)[C@H](Cc1ccccc1)NC(=O)OCc1ccccc1)C(N)=O | 1550 |

Target: Procathepsin L (Homo sapiens, UniProt P07711)
Sequence (P07711 whole entry): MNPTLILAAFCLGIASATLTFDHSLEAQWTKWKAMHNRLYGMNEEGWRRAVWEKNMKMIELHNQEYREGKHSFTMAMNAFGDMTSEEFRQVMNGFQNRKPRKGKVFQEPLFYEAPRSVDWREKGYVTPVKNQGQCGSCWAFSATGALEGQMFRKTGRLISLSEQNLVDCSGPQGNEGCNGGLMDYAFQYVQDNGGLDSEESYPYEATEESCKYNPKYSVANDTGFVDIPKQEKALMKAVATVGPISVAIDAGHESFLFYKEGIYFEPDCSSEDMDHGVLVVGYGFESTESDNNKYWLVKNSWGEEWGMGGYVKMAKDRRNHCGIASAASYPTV
Test: Inhibition of recombinant cathepsin-L (unknown origin) using Z-Phe-Arg-AMC as substrate by fluorescence assay
In short: as §3

| Compound | Ki [µM] |
| --- | --- |
| NCCCC[C@H](NC(=O)[C@H](Cc1ccccc1)NC(=O)C1=CCCC1)C(N)=O | 7.8 |
| NCCCC[C@H](NC(=O)[C@H](Cc1ccc(-c2cccc(N)c2)cc1)NC(=O)OCc1ccccc1)C(N)=O | 1.8 |
| CC(=O)Oc1ccc(C(=O)N[C@@H](Cc2ccccc2)C(=O)N[C@@H](CCCCN)C(N)=O)cc1 | 2.6 |
| NCCCC[C@H](NC(=O)[C@H](Cc1ccccc1)NC(=O)c1ccc(-c2ccccc2)cc1)C(N)=O | 9 |
| NC(=O)[C@H](Cc1ccc(N)cc1)NC(=O)[C@H](Cc1ccccc1)NC(=O)OCc1ccccc1 (Cbz-Phe-[Phe(4-NH2)]-NH2) | 26 |
| NCCCC[C@H](NC(=O)[C@H](Cc1ccccc1)NC(=O)[C@H](Cc1c[nH]c2ccccc12)NC(=O)OCc1ccccc1)C(N)=O (Cbz-Trp-Phe-Lys-NH2) | 0.39 |
| Cc1cccc(C)c1C(=O)N[C@@H](Cc1ccccc1)C(=O)N[C@@H](CCCCN)C(N)=O | 20 |
| Cc1ccc(-c2ccc(C[C@H](NC(=O)OCc3ccccc3)C(=O)N[C@@H](CCCCN)C(N)=O)cc2)cc1 | 1.7 |
| Cc1ccccc1-c1ccc(C[C@H](NC(=O)OCc2ccccc2)C(=O)N[C@@H](CCCCN)C(N)=O)cc1 | 23 |
| N=C(N)NCCC[C@H](NC(=O)[C@H](Cc1ccccc1)NC(=O)OCc1ccccc1)C(N)=O (Cbz-Phe-Arg-NH2) | 28 |
| NCCCC[C@H](NC(=O)[C@H](Cc1ccccc1)NC(=O)c1cc([N+](=O)[O-])ccc1Cl)C(N)=O | 2.7 |
| NCCCC[C@H](NC(=O)[C@H](Cc1ccccc1)NC(=O)CCc1ccc(O)cc1)C(N)=O | 2.5 |
| NCCCC[C@H](NC(=O)[C@H](Cc1c[nH]cn1)NC(=O)OCc1ccccc1)C(N)=O (Cbz-His-Lys-NH2) | 3.1 |
| NCCC[C@H](NC(=O)[C@H](Cc1ccccc1)NC(=O)OCc1ccccc1)C(N)=O | 3.5 |
| NCCCC[C@H](NC(=O)[C@H](Cc1ccccc1)NC(=O)C1CCCCN1)C(N)=O (stereo partly drawn) (H-[ξPip]-Phe-Lys-NH2) | 6.1 |
| CC(C)C[C@H](NC(=O)[C@H](Cc1ccccc1)NC(=O)OCc1ccccc1)C(N)=O (Cbz-Phe-Leu-NH2) | 14 |
| NCCCC[C@H](NC(=O)[C@H](Cc1ccccc1)NC(=O)CCc1ccccc1)C(N)=O | 3.2 |
| NCCCC[C@H](NC(=O)[C@H](Cc1ccc(-c2ccccc2)cc1)NC(=O)OCc1ccccc1)C(N)=O (Cbz-[Bip]-Lys-NH2) | 2.4 |
| NCCCC[C@H](NC(=O)[C@H](Cc1ccccc1)NC(=O)c1ccccn1)C(N)=O | 5.5 |
| CNCCCC[C@H](NC(=O)[C@H](Cc1ccccc1)NC(=O)OCc1ccccc1)C(N)=O | 2.6 |
